Source: paper PMC3684861 (European journal of nuclear medicine and molecular imaging, 2011)

Experiments:
[1] = system: EMT6Ar1.0 cells; assay: In vitro cytotoxicity assay, EMT6Ar1.0 cells; type: cell-based, mouse; conditions: tariquidar ≥0.1 μM, 48 h, culture medium containing doxorubicin
Outline: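 The Pgp-overexpressing line was derived from EMT6 cells by culture under increasing doxorubicin concentrations and kept at 37°C, 5% CO₂. Cells were exposed to increasing test compound concentrations (0.01 to 10 μM) in their own culture medium for 48 h. Survival was expressed relative to control cells.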

[2] = system: EMT6 cells; assay: In vitro cytotoxicity assay, EMT6 cells; type: cell-based, mouse; conditions: tariquidar 0.01 to 10 μM, 48 h
Outline: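 EMT6 cells were grown as monolayers in Waymouth's MB 752/1 with 2.4 mM L-glutamine, 15% heat-inactivated FBS and penicillin/streptomycin at 37°C, 5% CO₂. Cells were exposed to increasing test compound concentrations (0.01 to 10 μM) in their culture medium for 48 h. Survival was expressed relative to control cells.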

[3] = cited from earlier work
[4] = system: Pgp at the BBB; conditions: tariquidar dose 15 mg/kg; cited from earlier work
[5] = cited from earlier work; remark: listed apart in the source
[6] = system: EMT6 and EMT6Ar1.0 tumour sections (Pgp); assay: In vitro autoradiography on tumour sections; type: binding, mouse; conditions: for binding in EMT6Ar1.0 tumours compared to EMT6 tumours: radiotracer alone, 30 min incubation, 10 μm tumour slices
Outline: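 Frozen tumours from imaged mice were cut into 10 μm cryostat sections at −12°C, with 3 consecutive sections. Sections were thawed, preincubated in PBS, then incubated 30 min with ¹¹C-labelled Pgp radiotracer (about 20 MBq), alone or with unlabelled inhibitor (10 μM). They were washed in 20% (v/v) ethanol/PBS and distilled water, air-dried, exposed to a phosphor screen and scanned at 600 dpi.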

[7] = system: Pgp overexpressing EMT6Ar1.0 tumours; type: in vivo, mouse
[8] = system: EMT6 tumours; type: in vivo, mouse; conditions: scan 2, 2 h after unlabelled tariquidar 15 mg/kg i.v.
[9] = system: Pgp at the BBB (whole brain); assay: Small-animal PET, whole brain as reference region for Pgp modulation at the BBB; type: in vivo, mouse; conditions: for tumoural activity uptake relative to brain activity uptake: scan 1, before unlabelled tariquidar; for brain AUC0-60 in scan 2 relative to scan 1: whole brain, scan 2 at 2 h after unlabelled tariquidar 15 mg/kg i.v.
[10] = system: EMT6Ar1.0 tumours; assay: Static [18F]FDG PET, EMT6Ar1.0 tumours; type: in vivo, mouse; conditions: 10 min static PET scan at 60 min after injection
Outline: (§1)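 Female athymic NMRI-Foxn1^nu mice (6-8 weeks) had EMT6 and EMT6Ar1.0 cells (3-5 × 10⁵) injected subcutaneously into opposite upper flanks. At about 130 mm³ tumour size, mice (n=7) under isoflurane at about 37°C received [¹⁸F]FDG (6±3 MBq) i.v. A 10 min static microPET scan was taken at 60 min. Tumour ROIs were outlined manually, with SUV = (radioactivity/cm³ ÷ injected radioactivity) × body weight.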

[11] = system: EMT6 tumours; assay: Static [18F]FDG PET, EMT6 tumours; type: in vivo, mouse; conditions: 10 min static PET scan at 60 min after injection
Outline: as §1

Compound | metabolism in vivo [5] | binding in EMT6Ar1.0 tumours compared to EMT6 tumours [6] [times] | tumoural activity uptake relative to brain activity uptake [9] [times] | brain AUC0-60 in scan 2 relative to scan 1 [9] [times] | other results
COc1cc2c(cc1OC)CN(CCc1ccc(NC(=O)c3cc(OC)c(OC)cc3NC(=O)c3cnc4ccccc4c3)cc1)CC2 [tariquidar, Tariquidar dimesylate] | – | – | – | – | cell survival rate [1]: < 5 % of control cells; effect on cell survival [2]: no effect; terminal elimination half-life [3]: 26 h; inhibition of Pgp at the BBB [4]: complete inhibition
4-[^18F]fluoropaclitaxel [reference compound] | extensively metabolised | – | – | – | –
COc1ccc(CCN([11CH3])CCC[C@](C#N)(c2ccc(OC)c(OC)c2)C(C)C)cc1OC [(R)-[^11C]verapamil, reference compound] | – | 1.3 | – | – | radiotracer binding after co-incubation ([6]; both tumours, co-incubation with unlabelled tariquidar, elacridar or verapamil (10 μM)): no significant reduction
COc1cc2c(cc1OC)CN(CCc1ccc(NC(=O)c3cc(OC)c(OC)cc3NC(=O)c3cnc4ccccc4c3)cc1)CC2 [[^11C]tariquidar] | hardly metabolised | 4.3 | 2 to 3 | 2.4±0.3 | higher retention in EMT6Ar1.0 tumours than in EMT6 tumours ([7]; PET, AUC0-60): 50%; mean AUC0-60±SD of tumour time-activity curve (SUV) ([7]; scan 2, 2 h after unlabelled tariquidar 15 mg/kg i.v., EMT6Ar1.0 tumours): 45.6 ± 4.8 min; mean AUC0-60±SD of tumour time-activity curve (SUV) [8]: 31.7 ± 7.9 min
COc1cc2c(cc1OC)CN(CCc1ccc(NC(=O)c3cccc4c(=O)c5cccc(OC)c5[nH]c34)cc1)CC2 [[^11C]elacridar] | hardly metabolised | 2.1 | 2 to 3 | 3.5±0.4 | –
OC[C@H]1OC(O)[C@H]([18F])[C@@H](O)[C@@H]1O (some centres unmarked) [[^18F]FDG] | – | – | – | – | mean tumoural SUV±SD [10]: 2.45±0.75; mean tumoural SUV±SD [11]: 1.86±0.49
